Measured values taken from ChEMBL document CHEMBL1687796, “Synthesis and spectrum of the neoglycoside ACHN-490” (2010).
≈ marks a conversion by molar mass, not a printed value.

Tests used:
Type in all cases: functional
[1] = test system: Citrobacter; experiment: Antibacterial activity against Citrobacter spp. by broth microdilution method
Outline: (§1)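 MICs were determined by CLSI broth microdilution against clinical isolate panels that included aminoglycoside-resistant isolates. […] MIC90 was derived per group and not calculated when n was <10. Imipenem, ceftobiprole, ciprofloxacin and tigecycline MICs were also determined for the resistant isolates.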

[2] = test system: Escherichia coli; experiment: Antibacterial activity against Escherichia coli by broth microdilution method; outline: as §1
[3] = test system: Enterobacter sp.; experiment: Antibacterial activity against Enterobacter spp. by broth microdilution method; outline: as §1
[4] = test system: Klebsiella sp.; experiment: Antibacterial activity against Klebsiella spp. by broth microdilution method; outline: as §1
[5] = test system: Proteus mirabilis; experiment: Antibacterial activity against Proteus mirabilis by broth microdilution method; outline: as §1
[6] = Antibacterial activity against indole positive Proteae by broth microdilution method; outline: as §1
[7] = test system: Serratia sp.; experiment: Antibacterial activity against Serratia spp. by broth microdilution method; outline: as §1
[8] = test system: Staphylococcus sp.; experiment: Antibacterial activity against Staphylococcus spp. by broth microdilution method; outline: as §1
[9] = test system: Acinetobacter sp.; experiment: Antibacterial activity against Acinetobacter spp. by broth microdilution method; outline: as §1
[10] = test system: Pseudomonas aeruginosa; experiment: Antibacterial activity against Pseudomonas aeruginosa by broth microdilution method; outline: as §1
[11] = test system: Staphylococcus aureus; experiment: Antibacterial activity against aminoglycoside-resistant Staphylococcus aureus expressing APH(2'') + AAC(6') by broth microdilution method
Outline: (§2)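 MICs were measured by broth microdilution following CLSI guidance. The strains formed a 25-strain screening panel with diverse aminoglycoside resistance mechanisms. The panel included Gram-negative and S. aureus strains carrying key aminoglycoside-modifying enzymes, strains with altered permeability or efflux, and an armA ribosomal methyltransferase strain.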

[12] = test system: Acinetobacter; experiment: Antibacterial activity against aminoglycoside-resistant Acinetobacter spp. expressing APH(3')-6 by broth microdilution method
Outline: (§3)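 Clinical aminoglycoside-resistant isolates were each carrying a single aminoglycoside-modifying enzyme. […] MICs were determined by CLSI broth microdilution.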

[13] = test system: Acinetobacter baumannii; experiment: Antibacterial activity against aminoglycoside-susceptible Acinetobacter baumannii by broth microdilution method
[14] = test system: Acinetobacter baumannii; experiment: Antibacterial activity against Acinetobacter baumannii ATCC 19606 by broth microdilution method; conditions: ATCC 19606 = CIP 70.34 = JCM 6841; outline: as §2
[15] = test system: Acinetobacter calcoaceticus; experiment: Antibacterial activity against aminoglycoside-resistant Acinetobacter calcoaceticus expressing AAC(6')-1 by broth microdilution method; outline: as §3
[16] = test system: Pseudomonas aeruginosa; experiment: Antibacterial activity against Pseudomonas aeruginosa ATCC 27853 by broth microdilution method
[17] = test system: Pseudomonas aeruginosa; experiment: Antibacterial activity against wild type Pseudomonas aeruginosa expressing efflux pump by broth microdilution method
Outline: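 MIC was determined by CLSI broth microdilution, read in μg/ml. The strain came from a 25-strain screening panel with diverse aminoglycoside resistance mechanisms. The panel included strains with changes in permeability or efflux, key aminoglycoside-modifying enzymes and an armA methyltransferase strain.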

[18] = test system: Pseudomonas aeruginosa; experiment: Antibacterial activity against efflux pump deficient Pseudomonas aeruginosa by broth microdilution method
[19] = test system: Pseudomonas aeruginosa; experiment: Antibacterial activity against Pseudomonas aeruginosa expressing mexXY operon by broth microdilution method; outline: as §2
[20] = test system: Pseudomonas aeruginosa; experiment: Antibacterial activity against Pseudomonas aeruginosa expressing ANT(4')-2 by broth microdilution method; outline: as §2
[21] = test system: Pseudomonas aeruginosa; experiment: Antibacterial activity against Pseudomonas aeruginosa expressing AAC(3)-1 by broth microdilution method
[22] = test system: Pseudomonas aeruginosa; experiment: Antibacterial activity against Pseudomonas aeruginosa expressing AAC(6')-2 by broth microdilution method
[23] = test system: Klebsiella pneumoniae; experiment: Antibacterial activity against aminoglycoside-resistant Klebsiella pneumoniae expressing AAC(3)-1 by broth microdilution method; outline: as §3
[24] = test system: Citrobacter freundii; experiment: Antibacterial activity against aminoglycoside-resistant Citrobacter freundii expressing AAC(3)-2 by broth microdilution method; outline: as §3
[25] = test system: Klebsiella aerogenes; experiment: Antibacterial activity against aminoglycoside-resistant Enterobacter aerogenes expressing AAC(3)-2 by broth microdilution method; outline: as §3
[26] = test system: Enterobacter cloacae; experiment: Antibacterial activity against aminoglycoside-resistant Enterobacter cloacae expressing AAC(3)-2 by broth microdilution method; outline: as §3
[27] = test system: Escherichia coli; experiment: Antibacterial activity against aminoglycoside-resistant Escherichia coli expressing AAC(3)-2 by broth microdilution method; outline: as §3
[28] = test system: Klebsiella oxytoca; experiment: Antibacterial activity against aminoglycoside-resistant Klebsiella oxytoca expressing AAC(3)-2 by broth microdilution method; outline: as §3
[29] = test system: Klebsiella pneumoniae; experiment: Antibacterial activity against aminoglycoside-resistant Klebsiella pneumoniae expressing AAC(3)-2 by broth microdilution method; outline: as §3
[30] = test system: Serratia liquefaciens; experiment: Antibacterial activity against aminoglycoside-resistant Serratia liquefaciens expressing AAC(3)-2 by broth microdilution method; outline: as §3
[31] = test system: Escherichia coli; experiment: Antibacterial activity against aminoglycoside-resistant Escherichia coli expressing AAC(3)-4 by broth microdilution method; outline: as §3
[32] = test system: Klebsiella pneumoniae; experiment: Antibacterial activity against aminoglycoside-resistant Klebsiella pneumoniae expressing AAC(3)-4 by broth microdilution method; outline: as §3
[33] = test system: Citrobacter freundii; experiment: Antibacterial activity against aminoglycoside-resistant Citrobacter freundii expressing AAC(6')-1 by broth microdilution method; outline: as §3
[34] = test system: Klebsiella aerogenes; experiment: Antibacterial activity against aminoglycoside-resistant Enterobacter aerogenes expressing AAC(6')-1 by broth microdilution method; outline: as §3
[35] = test system: Enterobacter cloacae; experiment: Antibacterial activity against aminoglycoside-resistant Enterobacter cloacae expressing AAC(6')-1 by broth microdilution method; outline: as §3
[36] = test system: Escherichia coli; experiment: Antibacterial activity against aminoglycoside-resistant Escherichia coli expressing AAC(6')-1 by broth microdilution method; outline: as §3
[37] = test system: Klebsiella oxytoca; experiment: Antibacterial activity against aminoglycoside-resistant Klebsiella oxytoca expressing AAC(6')-1 by broth microdilution method; outline: as §3
[38] = test system: Klebsiella pneumoniae; experiment: Antibacterial activity against aminoglycoside-resistant Klebsiella pneumoniae expressing AAC(6')-1 by broth microdilution method; outline: as §3
[39] = test system: Serratia marcescens; experiment: Antibacterial activity against aminoglycoside-resistant Serratia marcescens expressing AAC(6')-1 by broth microdilution method; outline: as §3
[40] = test system: Staphylococcus aureus; experiment: Antibacterial activity against aminoglycoside-resistant Staphylococcus aureus expressing ANT(4',4'')-2 by broth microdilution method; outline: as §3
[41] = test system: Staphylococcus epidermidis; experiment: Antibacterial activity against aminoglycoside-resistant Staphylococcus epidermidis expressing ANT(4',4'')-2 by broth microdilution method; outline: as §3
[42] = test system: Staphylococcus aureus; experiment: Antibacterial activity against aminoglycoside-resistant Staphylococcus aureus expressing APH(2'') + AAC(6')-1 by broth microdilution method; outline: as §3
[43] = test system: Staphylococcus epidermidis; experiment: Antibacterial activity against aminoglycoside-resistant Staphylococcus epidermidis expressing APH(2'') + AAC(6')-1 by broth microdilution method; outline: as §3
[44] = test system: Acinetobacter baumannii; experiment: Antibacterial activity against aminoglycoside-resistant Acinetobacter baumannii expressing […] by broth microdilution method; outline: as §3
[45] = test system: Acinetobacter baumannii; experiment: Antibacterial activity against aminoglycoside-resistant Acinetobacter baumannii expressing ANT(2'')-1 by broth microdilution method; outline: as §3
[46] = test system: Acinetobacter baumannii; experiment: Antibacterial activity against aminoglycoside-resistant Acinetobacter baumannii expressing APH(3')-6 by broth microdilution method; outline: as §3
[47] = test system: Pseudomonas aeruginosa; experiment: Antibacterial activity against aminoglycoside-resistant Pseudomonas aeruginosa expressing AAC(6')-2 by broth microdilution method; outline: as §3
[48] = test system: Pseudomonas aeruginosa; experiment: Antibacterial activity against aminoglycoside-resistant Pseudomonas aeruginosa expressing ANT(2'')-1 by broth microdilution method; outline: as §3
[49] = test system: Staphylococcus epidermidis; experiment: Antibacterial activity against aminoglycoside-resistant Staphylococcus epidermidis expressing APH(3')-3 by broth microdilution method
[50] = test system: Klebsiella pneumoniae; experiment: Antibacterial activity against Klebsiella pneumoniae ATCC 10031 by broth microdilution method; outline: as §2
[51] = test system: Escherichia coli; experiment: Antibacterial activity against aminoglycoside-resistant Escherichia coli expressing ANT(6')-1 by broth microdilution method; outline: as §3
[52] = test system: Escherichia coli; experiment: Antibacterial activity against Escherichia coli ATCC 25922 by broth microdilution method; outline: as §2
[53] = test system: Escherichia coli; experiment: Antibacterial activity against aminoglycoside-resistant Escherichia coli expressing ANT(2'')-1 by broth microdilution method; outline: as §3
[54] = test system: Escherichia coli; experiment: Antibacterial activity against aminoglycoside-resistant Escherichia coli expressing ANT(3)-2 by broth microdilution method; outline: as §3
[55] = test system: Escherichia coli; experiment: Antibacterial activity against aminoglycoside-resistant Escherichia coli expressing armA methylase by broth microdilution method; outline: as §2
[56] = test system: Serratia marcescens; experiment: Antibacterial activity against aminoglycoside-resistant Serratia marcescens expressing ANT(2''), AAC(6') by broth microdilution method; outline: as §2

Compound: CN(C)c1cc(NC(=O)CNC(C)(C)C)c(O)c2c1C[C@H]1C[C@H]3[C@H](N(C)C)C(O)=C(C(N)=O)C(=O)[C@@]3(O)C(O)=C1C2=O [TIGECYCLINE]
- MIC50 [1]: 0.5 µg/mL (≈ 0.854 µM)
- MIC50 [2]: 0.25 µg/mL (≈ 0.427 µM)
- MIC90 [2]: 0.5 µg/mL (≈ 0.854 µM)
- MIC50 [3]: 0.5 µg/mL (≈ 0.854 µM)
- MIC90 [3]: 4 µg/mL (≈ 6.83 µM)
- MIC50 [4]: 1 µg/mL (≈ 1.71 µM)
- MIC90 [4]: 2 µg/mL (≈ 3.41 µM)
- MIC50 [5]: 4 µg/mL (≈ 6.83 µM)
- MIC90 [5]: 8 µg/mL (≈ 13.7 µM)
- MIC50 [6]: 2 µg/mL (≈ 3.41 µM)
- MIC50 ([7]; Serratia sp. (in: enterobacteria)): 2 µg/mL (≈ 3.41 µM)
- MIC50 [8]: 0.25 µg/mL (≈ 0.427 µM)
- MIC90 [8]: 0.5 µg/mL (≈ 0.854 µM)
- MIC50 [9]: 2 µg/mL (≈ 3.41 µM)
- MIC90 [9]: 16 µg/mL (≈ 27.3 µM)
- MIC50 [10]: 16 µg/mL (≈ 27.3 µM)
- MIC90 [10]: > 16 µg/mL

Compound: GENTAMICIN
- MIC [11]: > 64 µg/mL
- MIC [12]: 1 µg/mL
- MIC [13]: 1 µg/mL
- MIC [14]: 16 µg/mL
- MIC [15]: 8 µg/mL
- MIC [16]: 1 µg/mL
- MIC [17]: 1 µg/mL
- MIC [18]: 0.125 µg/mL
- MIC [19]: 2 µg/mL
- MIC [20]: 4 µg/mL
- MIC [21]: 64 µg/mL
- MIC [22]: 32 µg/mL
- MIC50 [1]: > 64 µg/mL
- MIC50 [2]: 64 µg/mL
- MIC90 [2]: > 64 µg/mL
- MIC50 [3]: 32 µg/mL
- MIC90 [3]: > 64 µg/mL
- MIC50 [4]: 32 µg/mL
- MIC90 [4]: > 64 µg/mL
- MIC50 [5]: 32 µg/mL
- MIC90 [5]: > 64 µg/mL
- MIC50 [6]: > 64 µg/mL
- MIC50 [7]: 64 µg/mL
- MIC50 [8]: 32 µg/mL
- MIC90 [8]: > 64 µg/mL
- MIC50 [9]: > 64 µg/mL
- MIC90 [9]: > 64 µg/mL
- MIC50 [10]: > 64 µg/mL
- MIC90 [10]: > 64 µg/mL
- MIC [23]: 32 µg/mL
- MIC [24]: 62 µg/mL
- MIC [25]: 62 µg/mL
- MIC [26]: 62 µg/mL
- MIC [27]: 62 µg/mL
- MIC [28]: 62 µg/mL
- MIC [29]: 62 µg/mL
- MIC [30]: 62 µg/mL
- MIC [31]: 16 µg/mL
- MIC [32]: 16 µg/mL
- MIC [33]: 1 µg/mL
- MIC [34]: 1 µg/mL
- MIC [35]: 1 µg/mL
- MIC [36]: 1 µg/mL
- MIC [37]: 1 µg/mL
- MIC [38]: 1 µg/mL
- MIC [39]: 1 µg/mL
- MIC [40]: 1 µg/mL
- MIC [41]: 1 µg/mL
- MIC [42]: 50 µg/mL
- MIC [43]: 50 µg/mL
- MIC [44]: 16 µg/mL
- MIC [45]: > 64 µg/mL
- MIC [46]: 4 µg/mL
- MIC [47]: 64 µg/mL
- MIC [48]: 56 µg/mL
- MIC [49]: 1 µg/mL
- MIC [50]: 0.125 µg/mL
- MIC [51]: 4 µg/mL
- MIC [52]: 1 µg/mL
- MIC [53]: > 64 µg/mL
- MIC [54]: > 64 µg/mL
- MIC [55]: > 64 µg/mL
- MIC [56]: 4 µg/mL
